Measurements gathered from unrelated publications.
Compare with care: the assays were run in different laboratories.
Target: Mu-type opioid receptor (OPRM1, Homo sapiens, UniProt P35372)

SMILES	assay	test system	conditions	quantity	result
Clc1ccc2c(C3CCN(CCc4c[nH]c5ccccc45)CC3)c[nH]c2c1	ligand displacement, radioligand	–	10 µM	inhibition	93%
CC(C)N1CCC[C@H]1CNC(=O)c1cn(C2CCCC2)c(=O)c2c1c1ccccc1n2C	ligand displacement, radioligand	–	10 µM	inhibition	5%
CC1(C)SSC(C)(C)[C@@H](NC(=O)[C@@H](N)Cc2ccc(O)cc2)C(=O)NCC(=O)N[C@@H](Cc2ccccc2)C(=O)N2CCN(CC2)C(=O)[C@H](Cc2ccccc2)NC(=O)CNC(=O)[C@@H]1NC(=O)[C@@H](N)Cc1ccc(O)cc1	cAMP, agonist, luciferase	HEK293	–	Emax	86%
COc1ccsc1CNCC[C@@]1(c2ccccn2)CCOC2(CCCC2)C1	β-arrestin recruitment, agonist	HEK-293T	–	Emax	< 5%
c1ccc(C(NCCNC(c2ccccc2)c2ccccc2)c2ccccc2)cc1	ligand displacement	–	10 µM	inhibition	21%
CC[C@@H]1CN2CC[C@@]3(O)C(=Nc4cccc(OC)c43)[C@@H]2C[C@@H]1/C(=C\OC)C(=O)OC	β-arrestin recruitment, agonist	–	–	Emax	< 50%
CCCCC/C=C\C/C=C\C/C=C\C/C=C\CCCC(=O)O	ligand displacement, radioligand	–	10 µM, cell membranes	inhibition	80%
COCc1c(-c2cc3cc(C)cc(OC)c3s2)c2c(N)ncnn2c1CN1CCNC(=O)C1	ligand displacement, radioligand	–	10 µM	inhibition	31%
CN1CCN(c2cc(-c3ccncc3)c(-c3ccc4ccccc4c3)nn2)CC1	calcium signal, agonist	OPRM1	12.5 µM	activation	0.3%
Nc1ncc(-c2nc(N3CCOCC3)nc(N3CCOCC3)n2)c(C(F)F)n1	cell-free assay, radioligand	–	10 µM	remaining signal	104%
CC1=C(C#N)C(c2ccc3[nH]nc(C)c3c2)C(C#N)=C(C)N1	ligand displacement	–	10 µM	inhibition	2.64%
CCN(CC)CCCC[C@H](NC(=O)[C@H](CC(C)C)NC(=O)[C@H](C)NC(=O)[C@H](Cc1ccccc1)NC(=O)c1ccc(C(C)(C)C)cc1)C(=O)N[C@@H](CO)C(=O)OC	ligand displacement, radioligand	–	10 µM	remaining binding	48.6%
CN(C)C(=O)Cn1cc(-c2nc(C3(c4ccc(-c5cnc(N)nc5)cc4)CC3)no2)cn1	cell-free assay	–	10 µM	inhibition	12.6%
C[C@H](C(=O)N[C@H]1COc2ccccc2[C@@H]1S(C)(=O)=O)c1ccc(F)cc1	ligand displacement	–	10 µM	inhibition	-8%
COc1ccc2c(c1)O[C@H](c1ccc(OC)c(OC)c1)C[C@@H]2NC(=O)C1(c2ccc3c(c2)OC(F)(F)O3)CC1	cell-free assay	–	10 µM	inhibition	6.01%
COc1ccsc1CNCC[C@@]1(c2ccccn2)CCOC2(CCCC2)C1	β-arrestin recruitment, agonist	–	–	Emax	< 50%
